What all share (parameters): scale not given: the % may be the effect or the level left
For assay [1], the species on record is Rattus norvegicus. Description: Reduction in sterol level in CFE rat […] in serum at 0.1% of diet treated through diet for 6 days relative to control. Type of assay: functional. An outline of the steps: (§1)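 Compound dissolved in methanol-chloroform (1:3 v/v), mixed into ground rat chow at 0.1, 0.05 or 0.025% (w/w), and solvent evaporated; controls received solvent-treated chow. Rats fed ad libitum with water for 6 days, then killed fed and bled. Serum sterols and triglycerides measured by autoanalyzer. Values given as percent of control, mean ± SE; significance by Student's t test.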

Assay [2] is filed under the species Rattus norvegicus. Description: Reduction in triglyceride level in CFE rat […] in serum at 0.1% of diet treated through diet for 6 days relative to control. The class given is functional. The essentials:
as §1

The species entered for assay [3] is Rattus norvegicus. Description: Reduction in triglyceride level in CFE rat […] in serum at 0.05% of diet treated through diet for 6 days relative to control. Type of assay: functional. The essentials:
as §1

The species entered for assay [4] is Rattus norvegicus. Description: Reduction in triglyceride level in CFE rat […] at 0.025% of diet treated through diet for 6 days relative to control. The class given is functional, Serum. An outline of the steps: as §1
For assay [5], the species on record is Rattus norvegicus. Description: Reduction in sterol level in CFE rat […] at 0.025% of diet treated through diet for 6 days relative to control. Type of assay: functional, Serum. The essentials:
as §1

For assay [6], the species on record is Rattus norvegicus. Description: Reduction in sterol level in CFE rat […] in serum at 0.05% of diet treated through diet for 6 days relative to control. The class given is functional. An outline of the steps: as §1

Molecules are shown by their SMILES.

In the case of `C=CCCCCCCCCCOc1ccc(C(=O)OC)cc1`, the Activity in the assay filed under Rattus norvegicus [1] is 90%; in the assay listed under Rattus norvegicus [2], 58%; in the assay filed under Rattus norvegicus [3] it was 52%; in the assay filed under Rattus norvegicus [4] it was 65%; in the assay listed under Rattus norvegicus [5], 97%; in the assay filed under Rattus norvegicus [6], 94%.

On to `CCCCCCCC/C=C/CCCCCCCCOc1ccc(C(=O)OC)cc1`, for which the Activity in the assay listed under Rattus norvegicus [1] came to 104%; in the assay listed under Rattus norvegicus [2] it was 46%; in the assay filed under Rattus norvegicus [3], 86%; in the assay filed under Rattus norvegicus [4] it was 73%; in the assay listed under Rattus norvegicus [5], 102%; in the assay filed under Rattus norvegicus [6] it was 102%.

Consider `CCCCCCCCCCCC(Cl)CCOc1ccc(C(=O)OC)cc1` (configuration not stated), for which the Activity is given as 84% in the assay listed under Rattus norvegicus [1]; 45% in the assay listed under Rattus norvegicus [2]; 53% in the assay listed under Rattus norvegicus [3]; 80% in the assay filed under Rattus norvegicus [4]; 100% in the assay listed under Rattus norvegicus [5]; 87% in the assay filed under Rattus norvegicus [6].

On to `CCCCCCCCCCCC(CCOc1ccc(C(=O)OC)cc1)SC(C)=O` (configuration not stated), for which the Activity in the assay listed under Rattus norvegicus [1] amounted to 81%; in the assay filed under Rattus norvegicus [2] it was 59%; in the assay listed under Rattus norvegicus [3], 70%; in the assay filed under Rattus norvegicus [4], 83%; in the assay listed under Rattus norvegicus [5], 94%; in the assay listed under Rattus norvegicus [6], 89%.

With `COC(=O)c1ccc(OCCCCCCCCCCCO)cc1`, the Activity in the assay listed under Rattus norvegicus [1] worked out at 92%; in the assay listed under Rattus norvegicus [2] it was 72%; in the assay filed under Rattus norvegicus [3], 86%; in the assay filed under Rattus norvegicus [4], 140%; in the assay filed under Rattus norvegicus [5], 94%; in the assay filed under Rattus norvegicus [6], 94%.

On to `COC(=O)c1ccc(OCCCCCCCCCCCCCCCO)cc1`, for which the Activity in the assay listed under Rattus norvegicus [1] is 93%; in the assay listed under Rattus norvegicus [2], 89%; in the assay filed under Rattus norvegicus [3] it was 104%; in the assay listed under Rattus norvegicus [4] it was 98%; in the assay listed under Rattus norvegicus [5], 96%; in the assay listed under Rattus norvegicus [6], 98%.

With `COC(=O)c1ccc(OCCCCCCCCCCCOS(C)(=O)=O)cc1`, the Activity in the assay filed under Rattus norvegicus [1] is given as 91%; in the assay filed under Rattus norvegicus [2], 72%; in the assay filed under Rattus norvegicus [3], 81%; in the assay listed under Rattus norvegicus [4], 79%; in the assay listed under Rattus norvegicus [5] it was 105%; in the assay listed under Rattus norvegicus [6] it was 105%.

For `COCCCCCCCCCCCOc1ccc(C(=O)OC)cc1`, the Activity in the assay listed under Rattus norvegicus [1] is given as 104%; in the assay filed under Rattus norvegicus [2], 36%; in the assay listed under Rattus norvegicus [3] it was 69%; in the assay filed under Rattus norvegicus [4], 77%; in the assay filed under Rattus norvegicus [5] it was 93%; in the assay filed under Rattus norvegicus [6], 96%.

For the compound `COC(=O)c1ccc(OCCCCCCCCCCCSC(C)=O)cc1`, the Activity in the assay listed under Rattus norvegicus [1] amounted to 113%; in the assay filed under Rattus norvegicus [2], 63%; in the assay listed under Rattus norvegicus [3], 88%; in the assay listed under Rattus norvegicus [4] it was 66%; in the assay filed under Rattus norvegicus [5] it was 106%; in the assay filed under Rattus norvegicus [6], 98%.

For the compound `CCSCCCCCCCCCCCOc1ccc(C(=O)OC)cc1`, the Activity in the assay listed under Rattus norvegicus [1] is given as 100%; in the assay filed under Rattus norvegicus [2], 65%; in the assay listed under Rattus norvegicus [3], 74%; in the assay filed under Rattus norvegicus [4] it was 71%; in the assay listed under Rattus norvegicus [5], 110%; in the assay listed under Rattus norvegicus [6], 100%.

`CCCCSCCCCCCCCCCCOc1ccc(C(=O)OC)cc1`: the Activity in the assay filed under Rattus norvegicus [1] is given as 96%; in the assay filed under Rattus norvegicus [2], 69%; in the assay filed under Rattus norvegicus [3], 62%; in the assay listed under Rattus norvegicus [4], 87%; in the assay listed under Rattus norvegicus [5] it was 100%; in the assay filed under Rattus norvegicus [6] it was 92%.

In the case of `COC(=O)c1ccc(OCCCCCCCCCCCSCc2ccccc2)cc1`, the Activity is given as 87% in the assay listed under Rattus norvegicus [1]; 58% in the assay listed under Rattus norvegicus [2]; 49% in the assay listed under Rattus norvegicus [3]; 64% in the assay filed under Rattus norvegicus [4]; 91% in the assay listed under Rattus norvegicus [5]; 85% in the assay filed under Rattus norvegicus [6].

In the case of `COC(=O)c1ccc(OCCCCCCCCCCCSC#N)cc1`, the Activity in the assay filed under Rattus norvegicus [1] worked out at 160%; in the assay filed under Rattus norvegicus [2], 145%; in the assay filed under Rattus norvegicus [3], 94%; in the assay filed under Rattus norvegicus [4], 80%; in the assay filed under Rattus norvegicus [5], 102%; in the assay listed under Rattus norvegicus [6], 102%.

On to `COC(=O)c1ccc(OCCCCCCCCCCCCl)cc1`, for which the Activity stood at 102% in the assay listed under Rattus norvegicus [1]; 41% in the assay listed under Rattus norvegicus [2]; 81% in the assay listed under Rattus norvegicus [3]; 94% in the assay listed under Rattus norvegicus [4]; 110% in the assay listed under Rattus norvegicus [5]; 108% in the assay filed under Rattus norvegicus [6].

Regarding `CCCCNCCCCCCCCCCCOc1ccc(C(=O)OC)cc1`, the Activity is given as 96% in the assay filed under Rattus norvegicus [1]; 114% in the assay filed under Rattus norvegicus [2]; 88% in the assay listed under Rattus norvegicus [3]; 104% in the assay listed under Rattus norvegicus [4]; 102% in the assay filed under Rattus norvegicus [5]; 95% in the assay filed under Rattus norvegicus [6].

Regarding `CCCCNCCCCCCCCCCCOc1ccc(C(=O)OC)cc1.Cl`, the Activity in the assay listed under Rattus norvegicus [1] came to 89%; in the assay filed under Rattus norvegicus [2], 66%; in the assay listed under Rattus norvegicus [3] it was 71%; in the assay listed under Rattus norvegicus [4], 87%; in the assay listed under Rattus norvegicus [5] it was 100%; in the assay listed under Rattus norvegicus [6], 96%.

`CCCCNC(=O)CCCCCCCCCCOc1ccc(C(=O)OC)cc1`: the Activity in the assay filed under Rattus norvegicus [1] was determined as 96%; in the assay listed under Rattus norvegicus [2], 81%; in the assay listed under Rattus norvegicus [3], 97%; in the assay filed under Rattus norvegicus [4], 95%; in the assay listed under Rattus norvegicus [5], 99%; in the assay listed under Rattus norvegicus [6] it was 100%.

On to `CCCCCCCCCCCCCCCCOc1ccc(C(=O)OC2CCN(C)CC2)cc1`, for which the Activity worked out at 96% in the assay listed under Rattus norvegicus [1]; 117% in the assay filed under Rattus norvegicus [2]; 110% in the assay listed under Rattus norvegicus [3]; 100% in the assay filed under Rattus norvegicus [4]; 85% in the assay filed under Rattus norvegicus [5]; 87% in the assay filed under Rattus norvegicus [6].

For `CCCCCCCCCCC/C=C/CCCOc1ccc(C(=O)OC)cc1`, the Activity is recorded as 75% in the assay listed under Rattus norvegicus [1]; 68% in the assay filed under Rattus norvegicus [2]; 57% in the assay listed under Rattus norvegicus [3]; 72% in the assay listed under Rattus norvegicus [4]; 68% in the assay listed under Rattus norvegicus [5]; 73% in the assay filed under Rattus norvegicus [6].

As to `CCCCCCCCCCCCC/C=C\COc1ccc(C(=O)OC)cc1`, the Activity in the assay filed under Rattus norvegicus [1] came out at 82%; in the assay listed under Rattus norvegicus [2], 89%; in the assay filed under Rattus norvegicus [3], 83%; in the assay filed under Rattus norvegicus [4] it was 96%; in the assay filed under Rattus norvegicus [5], 89%; in the assay filed under Rattus norvegicus [6], 83%.

On to `CCCCCCCCCCCCCC#CCOc1ccc(C(=O)OC)cc1`, for which the Activity is on record as 89% in the assay listed under Rattus norvegicus [1]; 57% in the assay listed under Rattus norvegicus [2]; 66% in the assay filed under Rattus norvegicus [3]; 78% in the assay filed under Rattus norvegicus [4]; 89% in the assay filed under Rattus norvegicus [5]; 83% in the assay listed under Rattus norvegicus [6].

As for `COC(=O)c1ccc(OCC(=O)C23CC4CC(CC(C4)C2)C3)cc1`, the Activity in the assay filed under Rattus norvegicus [1] is given as 89%; in the assay listed under Rattus norvegicus [2] it was 100%; in the assay listed under Rattus norvegicus [3], 82%; in the assay filed under Rattus norvegicus [4] it was 88%; in the assay listed under Rattus norvegicus [5], 97%; in the assay filed under Rattus norvegicus [6] it was 96%.

With `COC(=O)c1ccc(OCC2(C34CC5CC(CC(C5)C3)C4)SCCS2)cc1`, the Activity in the assay filed under Rattus norvegicus [1] was found to be 93%; in the assay listed under Rattus norvegicus [2] it was 112%; in the assay filed under Rattus norvegicus [3], 83%; in the assay filed under Rattus norvegicus [4], 94%; in the assay listed under Rattus norvegicus [5], 94%; in the assay listed under Rattus norvegicus [6], 89%.

Take `CCCCCCCCCCCC(=O)CCOc1ccc(C(=O)OC)cc1`: the Activity in the assay listed under Rattus norvegicus [1] turned out to be 81%; in the assay listed under Rattus norvegicus [2] it was 61%; in the assay listed under Rattus norvegicus [3] it was 61%; in the assay listed under Rattus norvegicus [4], 78%; in the assay filed under Rattus norvegicus [5] it was 100%; in the assay filed under Rattus norvegicus [6], 93%.

In the case of `CCCCCCCCCCC/C(CCOc1ccc(C(=O)OC)cc1)=N/O`, the Activity in the assay listed under Rattus norvegicus [1] came out at 64%; in the assay filed under Rattus norvegicus [2] it was 32%; in the assay filed under Rattus norvegicus [3], 43%; in the assay filed under Rattus norvegicus [4], 53%; in the assay filed under Rattus norvegicus [5] it was 74%; in the assay filed under Rattus norvegicus [6], 67%.

For `CCCCCCCCCCCC1OC1CCCOc1ccc(C(=O)OC)cc1` (configuration not stated), the Activity in the assay filed under Rattus norvegicus [1] was found to be 84%; in the assay listed under Rattus norvegicus [2] it was 65%; in the assay filed under Rattus norvegicus [3], 64%; in the assay filed under Rattus norvegicus [4], 74%; in the assay filed under Rattus norvegicus [5], 103%; in the assay filed under Rattus norvegicus [6], 89%.

Take `CCCCCCCCCCCCCCCCOc1c(Br)cc(C(=O)OC)cc1Br`: the Activity in the assay listed under Rattus norvegicus [1] was found to be 82%; in the assay listed under Rattus norvegicus [2], 88%; in the assay listed under Rattus norvegicus [3], 103%; in the assay listed under Rattus norvegicus [4], 96%; in the assay listed under Rattus norvegicus [5] it was 94%; in the assay listed under Rattus norvegicus [6], 94%.

`CCCCCCCCCCCCCCCCOc1c(Br)cc(C(=O)OC)cc1[N+](=O)[O-]`: the Activity in the assay listed under Rattus norvegicus [1] was determined as 97%; in the assay listed under Rattus norvegicus [2] it was 95%; in the assay filed under Rattus norvegicus [3], 101%; in the assay listed under Rattus norvegicus [4], 113%; in the assay listed under Rattus norvegicus [5], 93%; in the assay filed under Rattus norvegicus [6], 93%.

Take `CCCCCCCCCCCC(CCOc1ccc(C(=O)OC)cc1)OS(=O)(=O)c1ccc(C)cc1` (configuration not stated): the Activity in the assay listed under Rattus norvegicus [1] stood at 98%; in the assay filed under Rattus norvegicus [2] it was 86%; in the assay listed under Rattus norvegicus [3], 91%; in the assay filed under Rattus norvegicus [4] it was 91%; in the assay listed under Rattus norvegicus [5], 102%; in the assay listed under Rattus norvegicus [6], 103%.

Take `CCCCCCCCCCCCCCC(C)(CC)Oc1ccc(C(=O)O)cc1` (configuration not stated): the Activity in the assay listed under Rattus norvegicus [1] was determined as 102%; in the assay listed under Rattus norvegicus [2] it was 94%; in the assay filed under Rattus norvegicus [4], 94%; in the assay listed under Rattus norvegicus [5] it was 100%.

Regarding `CCCCCCCCCCCC(O)C(O)CCCOc1ccc(C(=O)O)cc1` (configuration not stated), the Activity in the assay filed under Rattus norvegicus [1] was 83%; in the assay filed under Rattus norvegicus [2], 55%; in the assay listed under Rattus norvegicus [3] it was 60%; in the assay listed under Rattus norvegicus [6] it was 86%.

(Values after ChEMBL document CHEMBL3272177, “Hypolipidemic alkoxybenzoic acids” (1976).)
